Tests used:
human recombinant COX-2 = molecular target: T1, human recombinant COX-2 (Homo sapiens, UniProt P35354); experiment: COX fluorescent inhibitor screening kit; type: biochemical
T1 sequence (P35354 18-604): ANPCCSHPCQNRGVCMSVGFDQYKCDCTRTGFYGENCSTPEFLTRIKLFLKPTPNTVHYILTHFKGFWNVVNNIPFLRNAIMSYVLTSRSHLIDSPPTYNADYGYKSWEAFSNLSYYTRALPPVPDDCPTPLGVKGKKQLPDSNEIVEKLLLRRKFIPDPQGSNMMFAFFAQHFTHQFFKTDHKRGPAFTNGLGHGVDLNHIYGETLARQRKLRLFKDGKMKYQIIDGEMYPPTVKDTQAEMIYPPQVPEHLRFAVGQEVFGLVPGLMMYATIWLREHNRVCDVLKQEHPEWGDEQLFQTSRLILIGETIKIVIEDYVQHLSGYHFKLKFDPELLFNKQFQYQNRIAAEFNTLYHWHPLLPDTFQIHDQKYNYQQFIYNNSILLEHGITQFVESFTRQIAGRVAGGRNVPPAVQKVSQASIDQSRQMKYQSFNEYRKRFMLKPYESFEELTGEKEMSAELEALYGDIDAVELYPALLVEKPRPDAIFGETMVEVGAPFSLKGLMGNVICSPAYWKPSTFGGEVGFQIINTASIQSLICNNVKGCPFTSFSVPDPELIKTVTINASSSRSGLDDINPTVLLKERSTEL
Outline: (§1)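 Ovine COX-1 or human recombinant COX-2 with heme and ADHP in 100 mM Tris-HCl, pH 8.0. Test compound from 10 mM DMSO stock, final 2.5–100 μM. Arachidonic acid starts the reaction, 2 min at room temperature. Resorufin read at ex 535/em 590 nm. Percent inhibition vs no-inhibitor control; IC50 from concentration–inhibition curve, triplicate determinations.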

ovine COX-1 = molecular target: T2, ovine COX-1 (Ovis aries, UniProt P05979); experiment: COX fluorescent inhibitor screening kit; type: biochemical
T2 sequence (P05979 25-600): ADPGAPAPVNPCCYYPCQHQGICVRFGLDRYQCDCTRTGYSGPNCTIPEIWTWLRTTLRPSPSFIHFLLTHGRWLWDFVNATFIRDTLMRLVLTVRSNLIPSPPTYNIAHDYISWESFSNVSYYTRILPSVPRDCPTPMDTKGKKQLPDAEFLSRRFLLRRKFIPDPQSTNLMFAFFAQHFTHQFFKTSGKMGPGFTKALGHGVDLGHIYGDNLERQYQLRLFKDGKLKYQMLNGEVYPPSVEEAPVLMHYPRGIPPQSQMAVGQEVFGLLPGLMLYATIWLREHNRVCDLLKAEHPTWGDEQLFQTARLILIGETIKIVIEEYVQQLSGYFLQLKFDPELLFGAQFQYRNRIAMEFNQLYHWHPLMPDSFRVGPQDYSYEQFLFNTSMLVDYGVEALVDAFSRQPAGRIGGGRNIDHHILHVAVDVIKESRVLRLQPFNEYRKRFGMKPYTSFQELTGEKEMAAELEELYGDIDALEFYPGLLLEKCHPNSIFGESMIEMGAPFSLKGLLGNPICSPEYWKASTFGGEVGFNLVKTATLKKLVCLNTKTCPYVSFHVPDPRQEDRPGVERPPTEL
Outline: as §1

Row | IC50 (human recombinant COX-2) [µM] | IC50 (ovine COX-1) [µM] | Compound
1 | > 100 | < 2.5 | CC(=O)OC[C@H]1O[C@@H](OC(C)=O)[C@H](NC(=O)c2ccccc2Nc2cccc(C)c2C)[C@@H](OC(C)=O)[C@@H]1OC(C)=O [compound 5, 1,3,4,6-Tetra-O-acetyl-2-deoxy-2-(2-((2,3-dimethylphenyl)amino)benzamido)-β-D-glucopyranose]
2 | 33.6 | 24.9 | COc1ccc2c(c1)c(CC(=O)N[C@H]1[C@H](OC(C)=O)O[C@H](COC(C)=O)[C@@H](OC(C)=O)[C@@H]1OC(C)=O)c(C)n2C(=O)c1ccc(Cl)cc1 [compound 4]
3 | < 2.5 | 25.5 | CC(=O)OC[C@H]1O[C@@H](OC(C)=O)[C@H](NC(=O)Cc2ccccc2Nc2c(Cl)cccc2Cl)[C@@H](OC(C)=O)[C@@H]1OC(C)=O [compound 3]
